# Test results taken from ChEMBL document CHEMBL4699587, “Pyridine-4(1H)-one Alkaloids from Waltheria indica as Antitrypanosomatid Agents” (J Nat Prod, 2020).
# Assays:
# [1] = Selectivity index, ratio of IC50 for cytotoxicity against rat L6 cells to IC50 for growth inhibition of amastigote form of Trypanosoma cruzi Tulahuen C2C4 expressing LacZ infected in rat L6 cells; assay type: toxicity, cell-based; settings: read-out: Ratio IC50
# Method in brief: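 Selectivity index is calculated as the IC50 for cytotoxicity in uninfected rat skeletal L6 host cells divided by the IC50 against T. cruzi (Tulahuen C4) amastigotes. Both IC50 values are in µM.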
# [2] = test system: L6; assay: Cytotoxicity against rat L6 cells assessed as reduction in cell viability after 70 hrs by resazurin dye based inverted microscopic analysis; settings: L6, 70 h
# [3] = test system: Trypanosoma cruzi; assay: Growth inhibition of amastigote form of Trypanosoma cruzi Tulahuen C2C4 expressing LacZ infected in rat L6 cells assessed as reduction in parasitic growth incubated for 96 hra by CPRG/Nonidet reagent based inverted microscopic analysis; assay type: functional, organism-based
# Method in brief: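 Intracellular amastigotes of T. cruzi Tulahuen C4 strain were tested in vitro for growth inhibition. IC50 values are in µM, given as the mean of two independent assays or the mean of three independent assays ± SD.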
SMILES,IC50 [3] [µM],selectivity ratio [1],IC50 [2] [µM]
COc1c(C)[nH]c2c(c1=O)[C@@H](CCCCCc1ccccc1)CCC2,1.3,5,6.5
CCCCCCCCCCCCc1cc(=O)c(OC)c(C)[nH]1,5,> 6,> 32
CCCCCCCCc1cccc2[nH]c(C)c(OC)c(=O)c12,10,1.5,15
COc1c(C)[nH]c2c(c1=O)[C@@H](CCCCCc1ccccc1)CC[C@H]2OC,0.1,13.8,1.8
COc1ccccc1[C@@]12CC[C@@H](OC1)c1c2ccc2[nH]c(C)c(OC)c(=O)c12,19,> 1,> 26
COc1cc(OC)cc(C2=CCCCc3c2ccc2[nH]c(C)c(OC)c(=O)c32)c1,13.1,> 1.5,> 25
O=C(Cn1ccnc1[N+](=O)[O-])NCc1ccccc1 [BENZNIDAZOLE],2.9,> 119,> 345
COc1cc(CCCCCc2ccccc2)c2c(=O)c(OC)c(C)[nH]c2c1OC,12.9,> 1.5,> 23
COc1c(C)[nH]c2ccc3c(c2c1=O)[C@@H]1CC[C@H](O)[C@@]3(c2ccccc2)O1,> 20,> 1,> 22

# Continued by falling IC50 [3], values first:
IC50 [3] [µM],SMILES,selectivity ratio [1],IC50 [2] [µM]
18.7,COc1ccccc1[C@]12CC[C@H](O[C@@H]1OC)c1c2ccc2[nH]c(C)c(OC)c(=O)c12,> 1,> 24
14.7,COc1ccc(OC)c([C@@]2(O)c3ccc4[nH]c(C)c(OC)c(=O)c4c3[C@@H]3CC[C@H]2O3)c1,> 1,> 25
14.7,COc1c(CO)[nH]c2ccc3c(c2c1=O)[C@@H]1CCC[C@@]3(c2ccccc2)O1,> 1.5,> 22
7.5,COc1c(C)n(OC)c2c(c1=O)[C@@H](CCCC[C@H](O)c1ccccc1)CCC2,> 3.5,> 26
7,COc1c(CO)[nH]c2c(c1=O)[C@H](CCCCCc1ccccc1)CCC2,> 4,> 28
6.5,CCCCCCCC[C@H]1CC[C@@H](O)c2[nH]c(C)c(OC)c(=O)c21,4,26.2
3.9,COc1c(CO)n(OC)c2c(c1=O)[C@H](CCCCCc1ccccc1)CCC2,> 6,> 26
2.1,COc1c(C)[nH]c(CCCCCCCCCc2ccccc2)cc1=O,> 13,> 29
2.1,COc1c(C)[nH]c2c(OC)ccc(CCCCCc3ccccc3)c2c1=O,> 12.5,> 26
0.8,COc1c(C)[nH]c2c(c1=O)[C@@H](CCCCCc1ccccc1)CC[C@H]2O,> 33,> 28
0.5,COc1c(C)[nH]c2c(c1=O)[C@@H](CCCCCc1ccccc1)CCC2=O,24.5,12
